Experimental findings from ChEMBL document CHEMBL1124327, “Synthesis and structure-activity relationships of 2-substituted-6-(dimethylamino)-9-(4-methylbenzyl)-9H-purines with antirhinovirus activity” (J Med Chem, 1989) are described below.

What is called IC50 is the midpoint of a concentration-inhibition curve. High values mean weaker potency, low ones greater potency. As a reminder, the inhibition is the percentage by which the read-out fell short of the control. Read a high inhibition as a response far below the control. The term Inhibition denotes the percentage by which the read-out fell short of the control.

A value given as a limit tells only on which side of the number the result lay.

A short description of test [1]: Compound was tested for anti-rhinovirus type 1B activity in a plaque inhibition assay using monolayers of M-HeLa cells. Type of test: functional, cell-based. Particulars: Homo sapiens.
Test [2] is filed under the species Homo sapiens. The test is described as follows: Inhibition of plaque formation at 8 uM concentration. In kind it is functional.
Test [3] has as its system Enterovirus. The test is described as follows: Inhibitory concentration against rhinovirus 8. Type of test: functional, organism-based.
Test [4] deals with Enterovirus. The test is described as follows: Inhibitory concentration against rhinovirus 30. In kind it is functional, organism-based.
In test [5] the test system is Enterovirus. The test is described as follows: Inhibitory concentration against rhinovirus 13. Type of test: functional, organism-based.
Test [6] relates to Enterovirus. The test is described as follows: Inhibitory concentration against rhinovirus 1B. In kind it is functional, organism-based. In short, it runs like this: (§1)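 Plaque reduction assay against rhinovirus 1B in M-HeLa cell monolayers. IC50 is the concentration giving 50% reduction of plaque formation; pI50 is taken as log (1000/IC50). A reference antiviral was run as a control.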

Test [7] concerns Enterovirus. The test can be described thus: Inhibitory concentration against rhinovirus 16. In kind it is functional, organism-based.
The test system of test [8] is Enterovirus. The test is described as follows: Inhibitory concentration against rhinovirus 21. Type of test: functional, organism-based.
In test [9] the test system is Enterovirus. The test can be described thus: Inhibitory concentration against rhinovirus 18. Type of test: functional, organism-based.
The subject of test [10] is rhinovirus B14. The test is described as follows: Inhibitory concentration against rhinovirus 14. Type of test: functional, organism-based, Enterovirus. Particulars: Rhinovirus B.
Test [11] deals with Enterovirus. The test can be described thus: Inhibitory concentration against rhinovirus 5. Type of test: functional, organism-based.
Test [12] deals with Enterovirus. The test is described as follows: Inhibitory concentration against rhinovirus 3. In kind it is functional, organism-based.
For test [13], the system named is Enterovirus. The test is described as follows: Inhibitory concentration against rhinovirus 19. In kind it is functional, organism-based.
In test [14] the test system is Enterovirus. The test is described as follows: Inhibitory concentration against rhinovirus 4. Type of test: functional, organism-based.
Test [15] relates to Enterovirus. The test is described as follows: Inhibitory concentration against rhinovirus 15. In kind it is functional, organism-based.
The test system of test [16] is Enterovirus. The test can be described thus: Inhibitory concentration against rhinovirus 1A. In kind it is functional, organism-based.
The subject of test [17] is Enterovirus. The test can be described thus: Inhibitory concentration against Rhinovirus 2. In kind it is functional, organism-based.
Test [18] concerns Enterovirus. The test can be described thus: Inhibitory concentration against rhinovirus 31. Type of test: functional, organism-based.
Test [19] deals with Enterovirus. The test can be described thus: Inhibitory concentration against rhinovirus 29. Type of test: functional, organism-based.
Test [20] concerns Enterovirus. The test is described as follows: Inhibitory concentration against rhinovirus 9. Type of test: functional, organism-based.
In test [21] the test system is Enterovirus. The test can be described thus: Inhibition of plaque formation at 8 uM concentration against Rhinovirus 5. In kind it is functional, organism-based.
The test system of test [22] is Enterovirus. The test can be described thus: Inhibitory concentration against Rhinovirus 13. Type of test: functional, organism-based.
Test [23] relates to Enterovirus. The test can be described thus: Inhibitory concentration against Rhinovirus 15. Type of test: functional, organism-based.
Test [24] deals with rhinovirus B14. The test can be described thus: Inhibitory concentration against Rhinovirus 14. Type of test: functional, organism-based, Enterovirus. Particulars: Rhinovirus B.
For test [25], the system named is Enterovirus. The test is described as follows: Inhibitory concentration against Rhinovirus 1A. Type of test: functional, organism-based.
For test [26], the system named is Enterovirus. The test can be described thus: Inhibition of plaque formation at 2.5 uM concentration against Rhinovirus 3. Type of test: functional.
The test system of test [27] is Enterovirus. The test can be described thus: Inhibitory concentration against Rhinovirus 12. Type of test: functional, organism-based.
The test system of test [28] is Enterovirus. The test is described as follows: Inhibitory concentration against Rhinovirus 1B. In kind it is functional, organism-based. The procedure, abridged:
as §1

The test system of test [29] is Enterovirus. The test can be described thus: Inhibitory concentration against Rhinovirus 9. Type of test: functional, organism-based.

Compound `Cc1ccc(Cn2cnc3c(N(C)C)ncnc32)cc1` showed an IC50 in [1] of 8.6 µM.
Same read-out and setting: then `CNc1nc(N(C)C)c2ncn(Cc3ccc(C)cc3)c2n1`, with 4.7 µM.
In turn, `Cc1ccc(Cn2cnc3c(N(C)C)nc(S(C)(=O)=O)nc32)cc1` gave an IC50 in test [1] of 25 µM. For the same compound, in [2], the inhibition stood at 24%.
Turning to `Cc1ccc(Cn2cnc3c(N(C)C)nc(C)nc32)cc1`, the IC50 in test [1] stood at 0.8 µM.
As to `Cc1ccc(Cn2cnc3c(N(C)C)nc(F)nc32)cc1`, the IC50 in test [1] was found to be 0.34 µM.
As for `Cc1ccc(Cn2cnc3c(N(C)C)nc(N(C)C)nc32)cc1`, the IC50 was 1.1 µM in test [1]; 14 µM in test [3]; 2.9 µM in [4]; 13 µM in test [5]; 1.1 µM in [6]; above 20 µM in test [7]. The IC50 in [8] was above 20 µM; in test [9] it was 8.3 µM; in [10] it was 7.9 µM; in test [11], 17.7 µM; in [12], above 10 µM; in [13] it was above 20 µM. For the same compound, the IC50 is above 10 µM in [14]; above 10 µM in [15]; below 1.2 µM in [16]; 3.1 µM in [17]; 15.1 µM in test [18]; 4.9 µM in test [19]. Moreover, in test [20], inhibition was half-maximal at 3.5 µM (IC50).
On to `CCc1nc(N(C)C)c2ncn(Cc3ccc(C)cc3)c2n1`, for which, in test [1], half-maximal inhibition (IC50) was put at 2.3 µM.
As to `Cc1ccc(Cn2cnc3c(N(C)C)nc(C(F)(F)F)nc32)cc1`, the IC50 came to 0.03 µM in test [1]; 2.6 µM in [22]; 1 µM in test [23]; 1.2 µM in [24]; 0.1 µM in test [25]; 2.6 µM in [27]. Besides, the IC50 amounted to 5.7 µM in test [17], 0.03 µM in test [28] and 0.35 µM in [29]. Besides, in test [21], the Inhibition was 18%. For the same compound, the inhibition at 2.5 µM in [26] turned out to be 43%.
Take `CSc1nc(N(C)C)c2ncn(Cc3ccc(C)cc3)c2n1`: in [1], inhibition was half-maximal at 0.34 µM (IC50).
Still for that read-out and setting: then `Cc1ccc(Cn2cnc3c(N(C)C)nc(Cl)nc32)cc1`, with 0.08 µM.
Same read-out and setting: then `Cc1ccc(Cn2cnc3c(N(C)C)nc(N)nc32)cc1`, with 31 µM.
